Published values gathered from unrelated publications.
Target: Serine/threonine-protein kinase PLK4 (PLK4, Homo sapiens, UniProt O00444)
Sequence (O00444 1-970, as in one of the studies): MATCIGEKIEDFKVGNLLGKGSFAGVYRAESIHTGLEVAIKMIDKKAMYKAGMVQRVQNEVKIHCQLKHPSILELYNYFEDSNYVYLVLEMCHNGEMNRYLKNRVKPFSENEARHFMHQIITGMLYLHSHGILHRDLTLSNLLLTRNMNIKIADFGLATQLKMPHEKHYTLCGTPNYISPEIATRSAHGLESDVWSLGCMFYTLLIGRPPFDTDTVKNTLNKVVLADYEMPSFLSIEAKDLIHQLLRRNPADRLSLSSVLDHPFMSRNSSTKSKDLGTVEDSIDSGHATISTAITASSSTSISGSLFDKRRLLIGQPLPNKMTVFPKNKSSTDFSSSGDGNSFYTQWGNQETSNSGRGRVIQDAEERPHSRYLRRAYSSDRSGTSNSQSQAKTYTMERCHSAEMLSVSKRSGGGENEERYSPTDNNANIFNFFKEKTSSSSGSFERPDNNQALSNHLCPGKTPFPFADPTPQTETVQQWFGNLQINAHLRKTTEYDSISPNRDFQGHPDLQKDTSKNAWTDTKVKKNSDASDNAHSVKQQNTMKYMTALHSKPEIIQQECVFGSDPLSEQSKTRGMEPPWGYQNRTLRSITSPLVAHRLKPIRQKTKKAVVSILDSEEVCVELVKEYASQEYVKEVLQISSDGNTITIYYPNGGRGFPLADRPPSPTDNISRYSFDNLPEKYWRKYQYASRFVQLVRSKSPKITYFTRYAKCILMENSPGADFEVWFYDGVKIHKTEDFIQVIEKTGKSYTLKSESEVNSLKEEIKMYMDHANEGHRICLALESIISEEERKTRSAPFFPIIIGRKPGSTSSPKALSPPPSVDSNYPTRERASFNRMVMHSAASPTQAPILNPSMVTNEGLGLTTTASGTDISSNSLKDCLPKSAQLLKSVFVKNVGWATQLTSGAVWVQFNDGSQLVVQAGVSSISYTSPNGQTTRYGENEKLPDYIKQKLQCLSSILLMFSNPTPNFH

| SMILES | assay | conditions | remaining binding [%] |
| --- | --- | --- | --- |
| COc1ncc2cc3ccccc3nc2c1C#N | cell-free assay, competition with immobilised ligand | 5 µM | 100 |
| O=C(NCCCN1CCOCC1)c1ccc(Nc2nccc(-c3cc4ccccc4s3)n2)cc1 | binding, competition with immobilised ligand | 1 µM | 58 |
| CN(C(=O)c1ccccc1)c1cc(N(C)c2ccc3c(c2)CCc2ccc(C(=O)NCCN4CCOCC4)cc2C3=O)ccc1F | cell-free assay, competition with immobilised ligand | 1 µM | 93 |
| C[C@@H]1CN(c2ccc3ncc(-c4ccc5[nH]nc(C6CC6)c5c4)n3n2)C[C@H](C)O1 | binding, competition with immobilised ligand | 0.5 µM | 90 |
| Nc1ncc2c(n1)-c1c([nH]c3ccc(C#CC4CC4)cc13)CCCC2 | binding, competition with immobilised ligand | 1 µM | 87 |
| CS(=O)(=O)N1CCCC(NC(=O)[C@H](CCC2CCCCC2)NC(=O)c2ccc(CNc3ncnc4c3nnn4-c3ccccc3)cc2)C1 (some centres unmarked) | cell-free assay, competition with immobilised ligand | 0.1 µM | 82 |
| CN(C)c1nccc(-c2cnc3ncccn23)n1 | binding | 1 µM | 68 |
| C=CC(=O)N1CCC(C(=O)NCC(=O)N2CCN(c3nc(-c4cnc(N)nc4C(F)F)nc(N4CCOCC4)n3)CC2)CC1 | binding, competition with immobilised ligand | 1 µM | 89 |
| CN(c1nccc(-c2cnn3ncccc23)n1)C1CC1 | binding | 1 µM | 100 |
| Cc1cnc(Nc2ccc(C(=O)N3CCC(N4CCCC4)CC3)cc2)nc1-c1cc2ccccc2s1 | binding, competition with immobilised ligand | 1 µM | 14 |
| CN(C)c1ncc(F)c(-c2cnn3ncccc23)n1 | binding | 1 µM | 100 |
| CC(C)(O)c1cncc(-c2nc3ccc(F)cc3n2C2CC2)c1 | cell-free assay, competition with immobilised ligand | 1 µM | 79 |
| c1cnn2ncc(-c3ccnc(N4CCC45COC5)n3)c2c1 | binding | 1 µM | 79 |
| O=C1CCc2cc(Nc3cc(OC4CCOCC4)c([N+](=O)[O-])cc3Cl)ccc2N1 | cell-free assay, competition with immobilised ligand | 1 µM | 86 |
| CNC(=O)[C@@H]1CC[C@@H](n2c(-c3ccc4cnccc4c3)nc3ccc(C(=O)NCc4cccc(C(N)=O)c4)cc32)C1 | binding, competition with immobilised ligand | 1 µM | 100 |
| CN(C)c1nccc(-c2cnn3ncccc23)n1 | binding | 1 µM | 96 |
| Cc1cc(C)c(-n2ccn3nc(-c4cccnc4)cc23)cc1NC(=O)c1cc(C#N)cc(S(F)(F)(F)(F)F)c1 | cell-free assay, competition with immobilised ligand | 0.1 µM | 64.1 |
